Values after ≈ are worked out from the molar mass of the structure shown.
How the values were obtained:
Assay type in all cases: functional
Klebsiella pneumoniae [1] = assay: Antimicrobial activity against Klebsiella pneumoniae isolate KpL expressing beta-lactamase OXA-48 by Etest method
Klebsiella pneumoniae [2] = assay: Antimicrobial activity against Klebsiella pneumoniae isolate Kp11978 expressing beta-lactamase OXA-48, SHV-2a and TEM-1 by Etest method
Escherichia coli [3] = assay: Antimicrobial activity against Escherichia coli isolate J53 harboring pA-1 containing beta-lactamase OXA-48 located within transposon Tn1999 by Etest method
How it was run: (§1)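 β-Lactam MICs read with Etest strips. Strains are E. coli J53 recipient and J53 transconjugants carrying OXA-48-positive plasmids recovered from clinical enterobacterial isolates.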

Klebsiella pneumoniae [4] = assay: Antimicrobial activity against Klebsiella pneumoniae isolate KpB expressing OXA-48 and CTX-M-15 by Etest method
Escherichia coli [5] = assay: Antimicrobial activity against Escherichia coli isolate J53 harboring pBb containing beta-lactamase OXA-48 located within transposon Tn1999.2 by Etest method; how it was run: as §1
Klebsiella pneumoniae [6] = assay: Antimicrobial activity against Klebsiella pneumoniae isolate Kp3A expressing beta-lactamase OXA-48 by Etest method
How it was run: (§2)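 MICs of β-lactams read from Etest strips. The test organisms are carbapenem-resistant, OXA-48-positive clinical Enterobacteriaceae isolates recovered from Turkey, Lebanon, Egypt, France and Belgium.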

Escherichia coli [7] = assay: Antimicrobial activity against Escherichia coli isolate J53 harboring p3A containing beta-lactamase OXA-48 located within transposon Tn1999 by Etest method; how it was run: as §1
Klebsiella pneumoniae [8] = assay: Antimicrobial activity against Klebsiella pneumoniae isolate Kp4A expressing beta-lactamase OXA-48 and CTX-M-15 by Etest method
Klebsiella pneumoniae [9] = assay: Antimicrobial activity against Klebsiella pneumoniae isolate Kp5A expressing beta-lactamase OXA-48 and SHV-5 by Etest method
Klebsiella pneumoniae [10] = assay: Antimicrobial activity against Klebsiella pneumoniae isolate Kp6A expressing beta-lactamase OXA-48 and TEM-150 by Etest method
Escherichia coli [11] = assay: Antimicrobial activity against Escherichia coli isolate J53 harboring p4A containing beta-lactamase OXA-48 located within transposon Tn1999 by Etest method; how it was run: as §1
Escherichia coli [12] = assay: Antimicrobial activity against Escherichia coli isolate J53 harboring p5A containing beta-lactamase OXA-48 located within transposon Tn1999 by Etest method; how it was run: as §1
Escherichia coli [13] = assay: Antimicrobial activity against Escherichia coli isolate J53 harboring p6A containing beta-lactamase OXA-48 located within transposon Tn1999 by Etest method; how it was run: as §1
Klebsiella pneumoniae [14] = assay: Antimicrobial activity against Klebsiella pneumoniae isolate Kp7A expressing beta-lactamase OXA-48 by Etest method; how it was run: as §2
Escherichia coli [15] = assay: Antimicrobial activity against Escherichia coli isolate J53 harboring p7A containing beta-lactamase OXA-48 located within transposon Tn1999 by Etest method; how it was run: as §1
Klebsiella pneumoniae [16] = assay: Antimicrobial activity against Klebsiella pneumoniae isolate KpI-1 expressing beta-lactamase OXA-48 and CTX-M-15 by Etest method
Klebsiella pneumoniae [17] = assay: Antimicrobial activity against Klebsiella pneumoniae isolate KpI-2 expressing beta-lactamase OXA-48 and CTX-M-15 by Etest method
Escherichia coli [18] = assay: Antimicrobial activity against Escherichia coli isolate J53 harboring pI-1 containing beta-lactamase OXA-48 located within transposon Tn1999.2 by Etest method; how it was run: as §1
Escherichia coli [19] = assay: Antimicrobial activity against Escherichia coli isolate J53 harboring pI-2 containing beta-lactamase OXA-48 located within transposon Tn1999.2 by Etest method; how it was run: as §1
Klebsiella pneumoniae [20] = assay: Antimicrobial activity against Klebsiella pneumoniae isolate KpBIC expressing beta-lactamase OXA-48 by Etest method; how it was run: as §2
Escherichia coli [21] = assay: Antimicrobial activity against Escherichia coli isolate TOP10 harboring pBIC containing beta-lactamase OXA-48 located within transposon Tn1999.2 by Etest method
How it was run: (§3)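 β-Lactam MICs read with Etest strips. Strains are E. coli TOP10 host and TOP10 transformants made with plasmid DNA extract when conjugation failed. Transformants were selected on LB agar with ticarcillin 50 μg/ml.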

Klebsiella pneumoniae [22] = assay: Antimicrobial activity against Klebsiella pneumoniae isolate KpE expressing beta-lactamase OXA-48 and CTX-M-15 by Etest method
Escherichia coli [23] = assay: Antimicrobial activity against Escherichia coli isolate J53 harboring pE containing beta-lactamase OXA-48 located within transposon Tn1999.2 by Etest method; how it was run: as §1
Klebsiella pneumoniae [24] = assay: Antimicrobial activity against Klebsiella pneumoniae isolate KpBEL expressing beta-lactamase OXA-48 by Etest method; how it was run: as §2
Escherichia coli [25] = assay: Antimicrobial activity against Escherichia coli isolate J53 harboring pBEL containing beta-lactamase OXA-48 located within transposon Tn1999.2 by Etest method; how it was run: as §1
Escherichia coli [26] = assay: Antimicrobial activity against Escherichia coli isolate J53 harboring pL containing beta-lactamase OXA-48 located within transposon Tn1999.2 by Etest method; how it was run: as §1
Providencia rettgeri = assay: Antimicrobial activity against Providencia rettgeri isolate expressing beta-lactamase OXA-48 and TEM-101 by Etest method
Enterobacter cloacae [27] = assay: Antimicrobial activity against Enterobacter cloacae isolate 1 expressing beta-lactamase OXA-48 and SHV-5 by Etest method
Escherichia coli [28] = assay: Antimicrobial activity against Escherichia coli isolate J53 harboring pEnc1 containing beta-lactamase OXA-48 located within transposon Tn1999 by Etest method; how it was run: as §1
Enterobacter cloacae [29] = assay: Antimicrobial activity against Enterobacter cloacae isolate 2 expressing beta-lactamase OXA-48 and SHV-5 by Etest method
Escherichia coli [30] = assay: Antimicrobial activity against Escherichia coli isolate J53 harboring pEnc2 containing beta-lactamase OXA-48 located within transposon Tn1999 by Etest method; how it was run: as §1
Citrobacter freundii = assay: Antimicrobial activity against Citrobacter freundii isolate expressing beta-lactamase OXA-48 by Etest method
Escherichia coli [31] = assay: Antimicrobial activity against Escherichia coli isolate J53 harboring pCF containing beta-lactamase OXA-48 located within transposon Tn1999 by Etest method; how it was run: as §1
Escherichia coli [32] = assay: Antimicrobial activity against Escherichia coli isolate A expressing beta-lactamase OXA-48 and TEM-150 by Etest method
Escherichia coli [33] = assay: Antimicrobial activity against Escherichia coli isolate J53 harboring pEcA containing beta-lactamase OXA-48 located within transposon Tn1999.2 by Etest method; how it was run: as §1
Escherichia coli [34] = assay: Antimicrobial activity against Escherichia coli isolate TOP10 harboring pPR containing beta-lactamase and TEM-101 by Etest method; how it was run: as §3
Escherichia coli [35] = assay: Antimicrobial activity against Escherichia coli isolate J53 by Etest method; how it was run: as §1
Escherichia coli [36] = assay: Antimicrobial activity against Escherichia coli isolate TOP10 by Etest method; how it was run: as §3

SMILES	MIC (Klebsiella pneumoniae [2]) [µg/mL]	MIC (Escherichia coli [3]) [µg/mL]	MIC (Klebsiella pneumoniae [4]) [µg/mL]	MIC (Escherichia coli [5]) [µg/mL]	MIC (Klebsiella pneumoniae [6]) [µg/mL]	MIC (Escherichia coli [7]) [µg/mL]	MIC (Klebsiella pneumoniae [8]) [µg/mL]	MIC (Klebsiella pneumoniae [9]) [µg/mL]	MIC (Klebsiella pneumoniae [10]) [µg/mL]	MIC (Escherichia coli [11]) [µg/mL]	MIC (Escherichia coli [12]) [µg/mL]	MIC (Escherichia coli [13]) [µg/mL]	MIC (Klebsiella pneumoniae [14]) [µg/mL]	MIC (Escherichia coli [15]) [µg/mL]	MIC (Escherichia coli [18]) [µg/mL]	MIC (Escherichia coli [19]) [µg/mL]	MIC (Klebsiella pneumoniae [20]) [µg/mL]	MIC (Escherichia coli [21]) [µg/mL]	MIC (Klebsiella pneumoniae [22]) [µg/mL]	MIC (Escherichia coli [23]) [µg/mL]	also measured
C[C@@H](O)[C@H]1C(=O)N2C(C(=O)O)=C(SCCNC=N)C[C@H]12 [IMIPENEM ANHYDROUS]	64 (≈ 214 µM)	2 (≈ 6.68 µM)	16 (≈ 53.4 µM)	0.5 (≈ 1.67 µM)	> 32	0.75 (≈ 2.51 µM)	> 32	> 32	> 32	0.38 (≈ 1.27 µM)	0.38 (≈ 1.27 µM)	0.38 (≈ 1.27 µM)	> 32	0.75 (≈ 2.51 µM)	0.5 (≈ 1.67 µM)	0.5 (≈ 1.67 µM)	0.5 (≈ 1.67 µM)	0.5 (≈ 1.67 µM)	2 (≈ 6.68 µM)	2 (≈ 6.68 µM)	MIC (Klebsiella pneumoniae [1]): > 16 µg/mL; MIC (Klebsiella pneumoniae [16]): 24 µg/mL (≈ 80.2 µM); MIC (Klebsiella pneumoniae [17]): 24 µg/mL (≈ 80.2 µM); MIC (Klebsiella pneumoniae [24]): 0.75 µg/mL (≈ 2.51 µM); MIC (Escherichia coli [25]): 0.75 µg/mL (≈ 2.51 µM); MIC (Escherichia coli [26]): 4 µg/mL (≈ 13.4 µM); MIC (Providencia rettgeri): > 32 µg/mL; MIC (Enterobacter cloacae [27]): 0.5 µg/mL (≈ 1.67 µM); MIC (Escherichia coli [28]): 0.5 µg/mL (≈ 1.67 µM); MIC (Enterobacter cloacae [29]): 0.75 µg/mL (≈ 2.51 µM); MIC (Escherichia coli [30]): 0.75 µg/mL (≈ 2.51 µM); MIC (Citrobacter freundii): > 32 µg/mL; MIC (Escherichia coli [31]): 0.75 µg/mL (≈ 2.51 µM); MIC (Escherichia coli [32]): 24 µg/mL (≈ 80.2 µM); MIC (Escherichia coli [33]): 0.75 µg/mL (≈ 2.51 µM)
C[C@@H](O)[C@H]1C(=O)N2C(C(=O)O)=C(S[C@@H]3CN[C@H](C(=O)N(C)C)C3)[C@H](C)[C@H]12 [MEROPENEM]	64 (≈ 167 µM)	0.25 (≈ 0.652 µM)	32 (≈ 83.4 µM)	0.12 (≈ 0.313 µM)	> 32	0.12 (≈ 0.313 µM)	> 32	> 32	> 32	0.094 (≈ 0.245 µM)	0.094 (≈ 0.245 µM)	0.094 (≈ 0.245 µM)	> 32	0.12 (≈ 0.313 µM)	0.094 (≈ 0.245 µM)	0.094 (≈ 0.245 µM)	0.5 (≈ 1.3 µM)	0.5 (≈ 1.3 µM)	2 (≈ 5.22 µM)	2 (≈ 5.22 µM)	MIC (Klebsiella pneumoniae [24]): 0.5 µg/mL (≈ 1.3 µM); MIC (Escherichia coli [25]): 0.5 µg/mL (≈ 1.3 µM); MIC (Escherichia coli [26]): 0.19 µg/mL (≈ 0.495 µM); MIC (Providencia rettgeri): > 32 µg/mL; MIC (Escherichia coli [34]): 0.25 µg/mL (≈ 0.652 µM); MIC (Enterobacter cloacae [27]): 0.5 µg/mL (≈ 1.3 µM); MIC (Escherichia coli [28]): 0.094 µg/mL (≈ 0.245 µM); MIC (Enterobacter cloacae [29]): 0.75 µg/mL (≈ 1.96 µM); MIC (Escherichia coli [30]): 0.12 µg/mL (≈ 0.313 µM); MIC (Citrobacter freundii): > 32 µg/mL; MIC (Escherichia coli [31]): 0.12 µg/mL (≈ 0.313 µM); MIC (Escherichia coli [32]): 24 µg/mL (≈ 62.6 µM); MIC (Escherichia coli [33]): 0.19 µg/mL (≈ 0.495 µM); MIC (Escherichia coli [35]): 0.06 µg/mL (≈ 0.156 µM); MIC (Escherichia coli [36]): 0.06 µg/mL (≈ 0.156 µM)

Reference: ChEMBL document CHEMBL1255404, “Spread of OXA-48-encoding plasmid in Turkey and beyond” (2010)
